TRPC6 act: activates the mouse TRPC6 cation channel | hit rate 0.13% among 310,000 | Q61143 | HEK293-TRPC6 membrane potential dye fluorescence; stronger effect = higher value | B-score at 10 µM;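 active = B-score of the integrated fluorescence ratio above library mean plus 3 SD, and starting fluorescence ratio within library mean plus 5 SD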;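 note: higher score means more depolarization so channel activation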
TRPC6 inhibitor: blocks the mouse TRPC6 cation channel. Q61143. HEK293-TRPC6, membrane potential dye, ACh-evoked depolarization; stronger effect = lower value. B-score at 10 µM. hit rate 1.1% among 310,000;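 active = B-score under library mean minus 3 SD, initial fluorescence not abnormally high, positive integrated signal ratio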;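 note: B-score derived from integrated fluorescence ratio over the kinetic read; more negative B-score means stronger inhibition of depolarization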
TRPC4 act: opens the mouse TRPC4 cation channel. B-score at 10 µM. AID 2237. hit rate 0.49% among 310,000. Q9QUQ5. HEK293 TRPC4beta/mu-opioid, Fluo4 calcium fluorescence; stronger effect = higher value;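 active = B-score above 5 SD of library B-scores, and initial fluorescence ratio not above library mean plus 5 SD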;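 note: positive B-score marks a calcium rise read as TRPC4 activation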
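system = HEK293 cells stably co-expressing mouse TRPC4beta and mu-opioid receptor | schedule = Fluo4 dye loading 45 min at room temperature, 110 s recording | measure = B-scored integrated calcium fluorescence ratio | signal = Fluo4 calcium-sensitive dye fluorescence, kinetic, 1 Hz baseline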
TRPC4 potent: allosterically enhances the mouse TRPC4 cation channel; B-score at 10 µM; HEK293 TRPC4beta/mu-opioid, DAMGO EC20, Fluo-4 Ca2+ flux; stronger effect = higher value; Q9QUQ5; AID 2227; hit rate 0.42% among 310,000;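 active = B-score of calcium response area above 5 SD of library B-scores, with initial fluorescence ratio within 5 SD of library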;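 note: B-score of integrated fluorescence ratio over time as area under calcium response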
TRPC4 inh: TRPC4 (mouse) channel inhibition | HEK293 TRPC4beta/mu-opioid, DAMGO-evoked Fluo4 calcium flux; stronger effect = lower value | hit rate 0.39% among 300,000 | B-score at 10 µM | AID 2247;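 active = B-score over 3 SD under the library average, no early fluorescence shift, positive overall ratio signal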
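System: stable TRPC4beta/mu-opioid receptor HEK293 cells; Dosing: single-point compound dosing; Measured by: Fluo4 Ca2+ flux fluorescence; Read-out basis: per-well B score of integrated baseline-normalized Fluo4 ratio.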
HEK293 TRPC6 ctr: checks TRPC6 modulator effects in parental HEK293 cells. shares compounds with TRPC6 inhibitor. membrane potential dye fluorescence. membrane potential signal change, % at 10 µM. hit rate 51% among 2,400. AID 488924;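 active = membrane potential signal moves up or down beyond 5 SD from buffer-only wells, on both duplicate plates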
HEK293 MPD ctr 2: second check of TRPC6 modulator effects in parental HEK293 cells | shares compounds with TRPC6 inhibitor | membrane potential dye fluorescence; after compound, maximal acetylcholine stimulation | inhibition, % at 10 µM | hit rate 14% among 2,400;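 active = membrane potential signal drops by more than 5 SD from the mean control signal, in both duplicate plates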;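 note: plate controls were acetylcholine ECmax control wells for no effect and buffer only wells for full effect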
TRPC4 ctr mod: mouse TRPC4 off-target activity of TRPC6 modulators. shares compounds with TRPC6 inhibitor. HEK293 TRPC4/mu-opioid, membrane potential fluorescence. percent change from control (negative = decrease, positive = increase), % at 10 µM. hit rate 69% among 2,400. AID 488927;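 active = membrane potential signal moved up or down beyond 5 SD of buffer control wells, in both duplicate plates, actives on both sides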;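 note: plate controls were assay buffer wells for no effect and DAMGO maximal-effect wells for full effect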
TRPC4 ctr inh 2: second selectivity test of TRPC6 modulators against mouse TRPC4; shares compounds with TRPC6 inhibitor; inhibition, % at 10 µM; AID 488928; hit rate 55% among 2,400; HEK293 TRPC4/mu-opioid, membrane potential dye fluorescence; stimulated with maximal-effect DAMGO;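 active = drop in membrane potential signal beyond 5 SD of the control wells in both duplicate plates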;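 note: TRPC4 counter screen for TRPC6 hits run under conditions tuned for TRPC6 not TRPC4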
TRPC6 block conf: confirmation of mouse TRPC6 inhibitors | shares compounds with TRPC6 inhibitor | HEK293-TRPC6, membrane potential dye, ACh-evoked depolarization | inhibition, % at 10 µM | hit rate 43% among 3,300 | AID 488960;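 active = fluorescence ratio falls more than 5 SD below the full-stimulation control mean, in both duplicate runs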;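 note: integrated fluorescence ratio of peak minus minimum over baseline after agonist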
TRPC6 act conf: confirmation of mouse TRPC6 activators; hit rate 11% among 2,800; HEK293-TRPC6 membrane potential dye fluorescence, FDSS; activation, % at 10 µM; shares compounds with TRPC6 inhibitor;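 active = ratio signal rise beyond 5 SD above unstimulated control wells' mean, seen in both duplicate runs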;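 note: plate controls were buffer EC0 wells for no effect and acetylcholine ECmax response for full effect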
An asterisk follows results filed as active. An excerpt weighted towards active compounds, which were near 2.3% of everything screened.

Screening O=C1/C(=C/c2ccccc2)Nc2ccccc21 returned TRPC6 act 70*, TRPC6 inhibitor inactive, TRPC4 act 83*, TRPC4 potent inactive, TRPC4 inh inactive, HEK293 TRPC6 ctr active, HEK293 MPD ctr 2 active, TRPC4 ctr mod 309%*, TRPC4 ctr inh 2 inactive and TRPC6 act conf 587%*.
Screening Cc1cnc(NS(=O)(=O)c2ccccc2)c(C)n1 returned TRPC6 act inactive, TRPC6 inhibitor inactive, TRPC4 act inactive, TRPC4 potent inactive and TRPC4 inh inactive.
For CCNS(=O)(=O)c1ccc(CCC(=O)N2CCc3ccccc3C2)cc1 the results were TRPC6 act inactive, TRPC6 inhibitor inactive, TRPC4 act inactive, TRPC4 potent inactive and TRPC4 inh inactive.
CC(C)(C)OC(=O)NC(CNCc1ccccc1)Cc1ccccc1 (stereo not drawn) was read as TRPC6 act inactive, TRPC6 inhibitor -5.3*, TRPC4 act inactive, TRPC4 potent inactive, TRPC4 inh inactive, HEK293 TRPC6 ctr 136%*, HEK293 MPD ctr 2 inactive, TRPC4 ctr mod 24%*, TRPC4 ctr inh 2 34%* and TRPC6 block conf inactive.
`CC(/C=N/n1c(-c2cccnc2)n[nH]c1=S)=C\c1ccco1` gave TRPC6 act inactive, TRPC6 inhibitor inactive, TRPC4 act inactive, TRPC4 potent inactive and TRPC4 inh inactive.
CCOC(=O)[C@@H]1[C@H]2COc3cc(OC)ccc3[C@@H]2N2C(=O)N(c3ccc(C(F)(F)F)cc3)C(=O)[C@]12C was read as TRPC6 act inactive, TRPC6 inhibitor inactive, TRPC4 act inactive, TRPC4 potent inactive and TRPC4 inh inactive.
CCCn1c(SCC(=O)NCCc2ccccc2)nnc1C(C)C was read as TRPC6 act inactive, TRPC6 inhibitor inactive, TRPC4 act inactive, TRPC4 potent inactive and TRPC4 inh inactive.
Screening Cc1nc(N2CCN(C)CC2)c2sc(=S)n(C)c2n1 returned TRPC6 act inactive, TRPC6 inhibitor -5.2*, TRPC4 act inactive, TRPC4 potent inactive, TRPC4 inh inactive, HEK293 TRPC6 ctr -158%*, HEK293 MPD ctr 2 inactive, TRPC4 ctr mod -25%*, TRPC4 ctr inh 2 inactive, TRPC6 block conf inactive and TRPC6 act conf inactive.
For N[C@@H](Cc1cc(I)c(Oc2ccc(O)c(I)c2)c(I)c1)C(=O)O the results were TRPC6 act inactive, TRPC6 inhibitor inactive, TRPC4 act inactive, TRPC4 potent inactive and TRPC4 inh inactive.
`O=C(O)CN1C(=O)C2C3C=CC(C3)C2C1=O` (stereo not drawn) gave TRPC6 act inactive, TRPC6 inhibitor inactive, TRPC4 act inactive, TRPC4 potent inactive and TRPC4 inh inactive.
